The text below walks through data of ChEMBL document CHEMBL1125077, “Synthetic and computer-assisted analyses of the pharmacophore for the benzodiazepine receptor inverse agonist site” (J Med Chem, 1990).

Structures are written as SMILES.

One test has as its target GABA-A receptor; anion channel. As to the kind of experiment: In vitro inhibition of 3[H]Diazepam binding to Benzodiazepine receptor from rat cerebral cortical membranes; value ranges from 4-12 nM. Format: cell membranes, Membrane.
Consider `S=C=Nc1cc2c3ccccc3nc-2c[nH]1`, for which the IC50 (in general, the midpoint of a concentration-inhibition curve) amounted to 0.004 µM.

In a further test the target is GABA-A receptor; anion channel. As to the kind of experiment: In vitro inhibition of 3[H]Diazepam binding to Benzodiazepine receptor from rat cerebral cortical membranes. It is filed as cell membranes, Membrane. The gist of the method: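 Rat cerebral cortex (decapitation) homogenized in 50 mM Tris-HCl pH 7.4, spun 20000g 20 min at 4 °C, washed three times, resuspended in 50 volumes buffer. Incubated with [3H]diazepam (final 2 nM) at 4 °C for 120 min, then filtered on GF/B with ice-cold buffer washes. Nonspecific binding taken with 10 μM flunitrazepam. IC50 from Hill plots, at least six inhibitor concentrations, mean of three or more experiments.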
`CCCCc1cc2c(cn1)[nH]c1ccccc12` showed an IC50 of 0.245 µM.

As to `CC(C)(C)OC(=O)c1cc2c3ccccc3nc-2c[nH]1`, the half-inhibitory concentration (IC50) is 0.01 µM.

For the compound `CC(C)Oc1cc2c(cn1)[nH]c1ccccc12`, the IC50 came to 0.5 µM.

Compound `Cc1ccc2c(c1)[nH]c1c3c4ccccc4nc-3c[nH]c12` displayed an IC50 of 0.01 µM. This IC50 lies about 50-fold lower than the previous one.

In turn, `CCOC(=O)c1cc2c(cn1)sc1ccccc12` returned an IC50 of 1.7 µM.

`CCCCOc1cc2c(cn1)[nH]c1ccccc12` showed an IC50 of 0.098 µM.

On to `Cc1nccc2c1[nH]c1ccccc12` [HARMAN], for which the half-maximal inhibitory concentration (IC50) was 12.4 µM.

As for `Cc1cccc2[nH]c3c4c5ccccc5nc-4c[nH]c3c12`, the 50% inhibitory concentration (IC50) was 6.86 µM. Against the preceding compound, the IC50 is about 1.8-fold lower.

The compound `CCOC(=O)c1cc2c(cn1)[nH]c1ccccc12` gave an IC50 of 0.005 µM.

The compound `C[n+]1cc2[nH]c3ccccc3c2c2[nH]c3ccccc3c21` showed an IC50 of 4.66 µM.

As for `CCc1nc2c3ccccc3[nH]c2c2c1[nH]c1ccccc12`, the 50% inhibitory concentration (IC50) amounted to 0.285 µM.

For `COC(=O)c1cc2c3ccccc3n(C(C)=O)c2cn1`, the 50% inhibitory concentration (IC50) is 0.009 µM.

As for `COC(=O)c1cc2[nH]c3ccccc3c2cn1`, the IC50 was 0.653 µM.

In turn, `CC(C)(C)COC(=O)c1cc2c3ccccc3nc-2c[nH]1` showed a concentration for half-maximal inhibition (IC50) of 0.75 µM.

As to `CCOC(=O)c1cc2c(cn1)Cc1ccccc1-2`, the concentration for half-maximal inhibition (IC50) worked out at 0.68 µM.

In turn, `CCOC(=O)c1cc2c(cn1)oc1ccccc12` registered a half-inhibitory concentration (IC50) of 9.2 µM.

For `COC(=O)c1cc2c3ccccc3n3c(=O)ccc(n1)c23`, the half-inhibitory concentration (IC50) was 0.1 µM.

`CCCC(=O)c1cc2c(cn1)[nH]c1ccccc12` gave an IC50 of 0.0028 µM.

In turn, `CCOC(=O)c1cc2c3ccccc3c(N=O)c-2c[nH]1` showed an IC50 of 5 µM.

Compound `CCc1nc(C(=O)OC)cc2c1[nH]c1ccccc12` displayed a half-inhibitory concentration (IC50) of 7.54 µM.

Compound `CCOC(=O)c1cc2c(cn1)nc(O)c1ccccc12` had a half-maximal inhibitory concentration (IC50) of 2.4 µM.

The compound `c1ccc2c(c1)[nH]c1c2ccc2[nH]c3ccccc3c21` registered a concentration for half-maximal inhibition (IC50) of 1.97 µM.
